Source: ChEMBL document CHEMBL1150340, “Synthesis of 5'-functionalized nucleosides: S-Adenosylhomocysteine analogues with the carbon-5' and sulfur atoms replaced by a vinyl or halovinyl unit” (Bioorg Med Chem, 2008)

Columns and labels:
[1] = biological target: Adenosylhomocysteinase (Homo sapiens) (UniProt P23526); assay: Inhibition of human S-adenosyl-L-homocysteine hydrolase at 281 uM after 4 hrs
Summary of the method: (§1)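 Human AdoHcy hydrolase (204 nM) was preincubated with inhibitor in buffer A (50 mM, pH 7.2, 1 mM EDTA) at 22 °C, for 0.5 h or 4 h. Residual activity was then read in the synthetic direction: an aliquot was diluted into buffer A with 0.5 mM Ado and 0.5 mM Hcy, held 12 min at 37 °C, and stopped with HClO₄. Duplicates were averaged.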

[2] = biological target: Adenosylhomocysteinase (Homo sapiens) (UniProt P23526); assay: Inhibition of human S-adenosyl-L-homocysteine hydrolase at 281 uM after 0.5 hrs; summary of the method: as §1
[3] = biological target: Adenosylhomocysteinase (Homo sapiens) (UniProt P23526); assay: Inhibition of human S-adenosyl-L-homocysteine hydrolase after 20 mins

Adenosylhomocysteinase (Homo sapiens), sequence (P23526 2-432 limits assumed): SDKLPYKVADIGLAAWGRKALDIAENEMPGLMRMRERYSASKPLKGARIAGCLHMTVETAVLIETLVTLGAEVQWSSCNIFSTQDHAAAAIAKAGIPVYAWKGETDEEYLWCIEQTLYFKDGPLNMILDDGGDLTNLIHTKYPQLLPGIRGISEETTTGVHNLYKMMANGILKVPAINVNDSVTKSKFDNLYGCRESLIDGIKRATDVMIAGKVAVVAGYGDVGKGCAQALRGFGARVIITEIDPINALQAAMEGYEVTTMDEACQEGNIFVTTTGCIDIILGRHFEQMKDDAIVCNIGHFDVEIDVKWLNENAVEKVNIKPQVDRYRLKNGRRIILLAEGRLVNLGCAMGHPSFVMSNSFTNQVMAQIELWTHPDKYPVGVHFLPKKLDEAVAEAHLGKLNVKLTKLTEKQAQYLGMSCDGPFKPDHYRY

Row | Structure (SMILES) | inhibition [1] | inhibition [2] | inhibition [3]
1 | CCOC(=O)CCC/C(F)=C\[C@H]1O[C@@H](n2cnc3c(N)ncnc32)[C@H](O)[C@@H]1O |  | 14.1% | 
2 | CCOC(=O)/C=C/C=C/[C@H]1O[C@@H](n2cnc3c(N)ncnc32)[C@H](O)[C@@H]1O |  |  | 96.4%
3 | CCOC(=O)/C=C/C=C\[C@H]1O[C@@H](n2cnc3c(N)ncnc32)[C@H](O)[C@@H]1O |  |  | 98.2%
4 | Nc1ncnc2c1ncn2[C@@H]1O[C@H](/C=C(/F)CCCC(=O)O)[C@@H](O)[C@H]1O | 35.2% | 15.2% | 

Second part, the compound after the results:

Row | inhibition [1] | inhibition [2] | inhibition [3] | Structure (SMILES)
5 | 92.4% | 28.5% |  | Nc1ncnc2c1ncn2[C@@H]1O[C@H](/C=C/CCCC(=O)O)[C@@H](O)[C@H]1O
6 | 95.5% | 50.5% |  | Nc1ncnc2c1ncn2[C@@H]1O[C@H](/C=C\CCC(=O)O)[C@@H](O)[C@H]1O
7 |  | 81% |  | CCOC(=O)CCC/C=C/[C@H]1O[C@@H](n2cnc3c(N)ncnc32)[C@H](O)[C@@H]1O
8 |  | 68.1% |  | COC(=O)CC/C=C\[C@H]1O[C@@H](n2cnc3c(N)ncnc32)[C@H](O)[C@@H]1O
